Measurements reported in ChEMBL document CHEMBL1123067, “Evaluation of the brain-specific delivery of radioiodinated (iodophenyl)alkyl-substituted amines coupled to a dihydropyridine carrier” (J Med Chem, 1985).

What was measured:
Type in all cases: ADME, organism-based
[1] = test system: Rattus norvegicus; assay: Distribution of radioactivity in heart tissues of Sprague-Dawley rats after 60 min injecton by intravenously; 0.58-0.75; conditions: in vivo, iv, 1 h
Summary of the method: (§1)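 Female Sprague-Dawley rats, 10–12 weeks old (170–200 g), fed ad libitum, under ether anaesthesia. Each received 15.1 μCi of the ¹²⁵I-labelled pyridinium conjugate or 10.6 μCi of the dihydropyridine conjugate by lateral tail vein. Dose was in 20% Me2SO/saline with vitamin E (~5 mg/mL), 0.22-μm filtered. Five rats per time point. Tissue activity was read against injected-solution standards as % injected dose/g.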

[2] = test system: Rattus norvegicus; assay: Distribution of radioactivity in kidney tissues of Sprague-Dawley rats after 60 min injecton by intravenously; 0.49-0.57; conditions: in vivo, iv, 1 h; summary of the method: as §1
[3] = test system: Rattus norvegicus; assay: Distribution of radioactivity in lung tissues of Sprague-Dawley rats after 60 min injecton by intravenously; 0.5-0.65; conditions: in vivo, iv, 1 h
Summary of the method: (§2)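 Female Sprague-Dawley rats, 10–12 weeks, 170–200 g, fed ad libitum, five per time point. Agent dissolved in minimal Me2SO, diluted with saline to 20% Me2SO, with vitamin E (~5 mg/mL) added, 0.22-µm filtered. 15.1 or 10.6 µCi (per agent) injected into lateral tail vein under ether. Lungs taken; % injected dose/g against injected-solution standards; mean (range).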

[4] = test system: Rattus norvegicus; assay: Distribution of radioactivity in blood tissues of Sprague-Dawley rats after 60 min injecton by intravenously; 0.58-0.77; conditions: in vivo, iv, 1 h
[5] = test system: Rattus norvegicus; assay: Distribution of radioactivity in liver tissues of Sprague-Dawley rats after 5 min injecton by intravenously; 1.03-1.31; conditions: in vivo, iv; summary of the method: as §1
[6] = test system: Rattus norvegicus; assay: Distribution of radioactivity in brain tissues of Sprague-Dawley rats after 60 min injecton by intravenously; 0.03-0.06; conditions: in vivo, iv, 1 h
[7] = test system: Rattus norvegicus; assay: Distribution of radioactivity in kidney tissues of Sprague-Dawley rats after 15 min injecton by intravenously; 0.62-0.92; conditions: in vivo, iv, 0.25 h; summary of the method: as §1
[8] = test system: Rattus norvegicus; assay: Distribution of radioactivity in kidney tissues of Sprague-Dawley rats after 5 min injecton by intravenously; 1.73-2.64; conditions: in vivo, iv; summary of the method: as §1
[9] = test system: Rattus norvegicus; assay: Distribution of radioactivity in blood tissues of Sprague-Dawley rats after 5 min injecton by intravenously; 1.0-1.24; conditions: in vivo, iv
[10] = test system: Rattus norvegicus; assay: Distribution of radioactivity in lung tissues of Sprague-Dawley rats after 30 min injecton by intravenously; 0.54-0.7; conditions: in vivo, iv, 0.5 h; summary of the method: as §2
[11] = test system: Rattus norvegicus; assay: Distribution of radioactivity in heart tissues of Sprague-Dawley rats after 15 min injecton by intravenously; 0.68-0.84; conditions: in vivo, iv, 0.25 h
[12] = test system: Rattus norvegicus; assay: Distribution of radioactivity in liver tissues of Sprague-Dawley rats after 30 min injecton by intravenously; 0.54-0.89; conditions: in vivo, iv, 0.5 h; summary of the method: as §1
[13] = test system: Rattus norvegicus; assay: Distribution of radioactivity in heart tissues of Sprague-Dawley rats after 30 min injecton by intravenously; 0.58-0.82; conditions: in vivo, iv, 0.5 h; summary of the method: as §1
[14] = test system: Rattus norvegicus; assay: Distribution of radioactivity in heart tissues of Sprague-Dawley rats after 5 min injecton by intravenously; 0.79-0.85; conditions: in vivo, iv; summary of the method: as §1
[15] = test system: Rattus norvegicus; assay: Distribution of radioactivity in brain tissues of Sprague-Dawley rats after 30 min injecton by intravenously; 0.03-0.06; conditions: in vivo, iv, 0.5 h
[16] = test system: Rattus norvegicus; assay: Distribution of radioactivity in brain tissues of Sprague-Dawley rats after 15 min injecton by intravenously; 0.03-0.06; conditions: in vivo, iv, 0.25 h
[17] = test system: Rattus norvegicus; assay: Distribution of radioactivity in blood tissues of Sprague-Dawley rats after 15 min injecton by intravenously; 0.72-1.03; conditions: in vivo, iv, 0.25 h
[18] = test system: Rattus norvegicus; assay: Distribution of radioactivity in blood tissues of Sprague-Dawley rats after 30 min injecton by intravenously; 0.65-0.83; conditions: in vivo, iv, 0.5 h
[19] = test system: Rattus norvegicus; assay: Distribution of radioactivity in kidney tissues of Sprague-Dawley rats after 30 min injecton by intravenously; 0.58-0.73; conditions: in vivo, iv, 0.5 h; summary of the method: as §1
[20] = test system: Rattus norvegicus; assay: Distribution of radioactivity in brain tissues of Sprague-Dawley rats after 5 min injecton by intravenously; 0.05-0.07; conditions: in vivo, iv
[21] = test system: Rattus norvegicus; assay: Distribution of radioactivity in liver tissues of Sprague-Dawley rats after 60 min injecton by intravenously; 0.38-0.57; conditions: in vivo, iv, 1 h; summary of the method: as §1
[22] = test system: Rattus norvegicus; assay: Distribution of radioactivity in lung tissues of Sprague-Dawley rats after 15 min injecton by intravenously; 0.58-0.86; conditions: in vivo, iv, 0.25 h; summary of the method: as §2
[23] = test system: Rattus norvegicus; assay: Distribution of radioactivity in liver tissues of Sprague-Dawley rats after 15 min injecton by intravenously; 0.81-1.18; conditions: in vivo, iv, 0.25 h; summary of the method: as §1
[24] = test system: Rattus norvegicus; assay: Distribution of radioactivity in lung tissues of Sprague-Dawley rats after 5 min injecton by intravenously; 0.76-0.91; conditions: in vivo, iv; summary of the method: as §2

`C[n+]1cccc(C(=O)Nc2ccc([125I])cc2)c1.[I-]` was tested, and the Distribution [1] was 0.67%, the Distribution [2] was 0.53% and the Distribution [3] was 0.57%. The Distribution [4] was 0.67%, the Distribution [5] was 1.18% and the Distribution [6] was 0.04%. It also gave a Distribution [7] of 0.74%, a Distribution [8] of 2.1% and a Distribution [9] of 1.11%. It also gave a Distribution [10] of 0.62%, a Distribution [11] of 0.76% and a Distribution [12] of 0.71%. It also gave a Distribution [13] of 0.68%, a Distribution [14] of 0.83% and a Distribution [15] of 0.04%. The Distribution [16] was 0.05%, the Distribution [17] was 0.87% and the Distribution [18] was 0.75%. It also gave a Distribution [19] of 0.65%, a Distribution [20] of 0.06% and a Distribution [21] of 0.49%. The Distribution [22] was 0.72%, the Distribution [23] was 1.04% and the Distribution [24] was 0.84%.
